From PMC2695835 (Bioorganic & medicinal chemistry, 2009) come the findings set out here.

Each structure is given as a SMILES string. Where “and” joins values, the source holds several entries; their conditions need not be identical. Equal values may be shown once.

For the assay, the target named is T1, GVIA iPLA2 (Homo sapiens, UniProt O60733).
T1 sequence (O60733 1-806): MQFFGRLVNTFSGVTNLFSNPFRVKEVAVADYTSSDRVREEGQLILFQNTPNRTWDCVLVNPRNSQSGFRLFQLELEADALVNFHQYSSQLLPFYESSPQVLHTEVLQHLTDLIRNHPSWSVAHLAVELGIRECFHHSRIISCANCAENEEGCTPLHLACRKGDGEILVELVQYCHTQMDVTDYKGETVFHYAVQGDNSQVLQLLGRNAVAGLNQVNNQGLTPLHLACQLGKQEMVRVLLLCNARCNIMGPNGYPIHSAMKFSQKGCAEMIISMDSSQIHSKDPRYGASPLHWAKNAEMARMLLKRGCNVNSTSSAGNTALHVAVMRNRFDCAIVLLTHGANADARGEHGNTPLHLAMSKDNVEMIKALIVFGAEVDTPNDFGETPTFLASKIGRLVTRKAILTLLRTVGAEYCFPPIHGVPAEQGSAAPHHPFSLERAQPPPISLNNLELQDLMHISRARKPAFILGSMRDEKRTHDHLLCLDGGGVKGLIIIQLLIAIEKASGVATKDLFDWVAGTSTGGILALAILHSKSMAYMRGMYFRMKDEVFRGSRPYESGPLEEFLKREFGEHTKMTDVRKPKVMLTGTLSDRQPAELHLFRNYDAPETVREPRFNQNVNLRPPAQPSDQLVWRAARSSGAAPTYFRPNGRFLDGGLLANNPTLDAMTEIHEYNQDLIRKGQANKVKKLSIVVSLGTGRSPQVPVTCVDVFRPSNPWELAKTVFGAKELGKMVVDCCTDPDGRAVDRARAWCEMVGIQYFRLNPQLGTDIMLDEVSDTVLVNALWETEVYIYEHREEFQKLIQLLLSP
Nature of the assay: In vitro GVIA iPLA2 inhibition, mixed micellar modified Dole assay. The class given is biochemical. To be noted: mole fraction of inhibitor in total substrate interface required to inhibit the enzyme by 50%; mixed micelles. The method in brief:
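Human GVIA iPLA2 on Triton X-100 mixed micelles, either 400 μM Triton X-100/99 μM DPPC/1.5 μM 14C-DPPC in 200 mM HEPES pH 7.0, 1 mM ATP, 2 mM DTT, 0.1 mg/ml BSA, or 400 μM Triton/98.3 μM PAPC/1.7 μM 14C-PAPC in 100 mM HEPES pH 7.5, 2 mM ATP, 4 mM DTT. XI(50) obtained when screening inhibition exceeded 90%: 7 points (typically 0.005–0.091 mole fraction), linear or one-site hyperbola (BMAX = 100) fit.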
Consider `CCCCCCCCCCCCCCC(=O)C(=O)N[C@@H](CCCC)COCC(=O)OCC` [Compound 13, (S)-Ethyl 2-(2-(2-oxohexadecanamido)hexyloxy)acetate], for which the “GVIA iPLA2 XI(50)” value is 0.017 mole fraction and 0.017 ± 0.002 mole fraction.

For the compound `CCCCCCCCCCCCCCC(=O)C(=O)N[C@@H](CCCC)C(=O)NCC(=O)OC` [Compound 4a, (S)-Methyl 2-(2-(2-oxohexadecanamido)hexanamido)acetate], the “GVIA iPLA2 XI(50)” value is recorded as 0.045 ± 0.018 mole fraction.

For `CCCCCCCCCCCCCCC(=O)C(=O)N[C@H](C(=O)NCC(=O)OC(C)(C)C)C(C)C` [Compound 8b, (S)-tert-Butyl 2-(3-methyl-2-(2-oxohexadecanamido)butanamido)acetate], the “GVIA iPLA2 XI(50)” value is given as 0.044 ± 0.025 mole fraction.

Consider `CCCCCCCCCCCCCCC(=O)C(=O)N[C@@H](CCCC)C(=O)NCC(=O)OCC` [Compound 4c, (S)-Ethyl 2-(2-(2-oxohexadecanamido)hexanamido)acetate], for which the “GVIA iPLA2 XI(50)” value was 0.020 mole fraction and 0.020 ± 0.002 mole fraction.

As to `CCCCCCCCCCCCCCC(=O)C(=O)N[C@@H](CCCC)C(=O)NCC(=O)OC(C)(C)C` [Compound 8a, (S)-tert-Butyl 2-(2-(2-oxohexadecanamido)hexanamido)acetate], the “GVIA iPLA2 XI(50)” value was 0.011 mole fraction and 0.011 ± 0.001 mole fraction.
